This is an account of results in PMC11041979 (International Journal of Nanomedicine, 2024).

By solubility is commonly meant the concentration that dissolves in the medium under given conditions. A lower solubility goes with a poorly soluble substance. Usually AUC(0-t) stands for exposure summed from dosing to a finite time, without extrapolation to infinity. Low readings indicate low exposure, high ones high exposure. The term Cmax denotes the peak of the concentration-time curve. By Tmax is commonly meant the time from dosing to the highest level. The half-life is how long it takes for the measured level to halve. Read a high half-life as slow decline.

≈ marks a conversion by molar mass, not a printed value.

One data set in a line: Water solubility assay. It counts as physicochemical. The gist of the method: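 Saturated aqueous test-compound solutions were sonicated, centrifuged and diluted 10–500-fold. Carbon dots (3 mg/mL stock) were diluted to 10 levels, 1500–3.12 μg/mL. Samples were centrifuged at 10000 rpm for 10 min and filtered through 0.22 µm. HPLC used a C18 column at 30°C with 0.4% acetic acid water–acetonitrile 85:15 at 1.0 mL/min and detection at 318 nm. Calibration followed Chinese Pharmacopoeia methods.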

Data set [1] can be described thus: Pharmacokinetics of MA in rats after oral gavage. It counts as in vivo, Sprague-Dawley rats. The gist of the method:
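Male Sprague-Dawley rats (200 ± 20 g), acclimatised 1 week, fasted 12 h with free water. Test compound given by gavage at 20 mg/kg (2 mg/mL) as an aqueous suspension or as a saturated suspension in carbon-dot solution (stirred 20 min). Orbital blood drawn 5–1440 min into heparin. Plasma protein-precipitated with acetonitrile:acetic acid 9:1, isomangiferin internal standard, UHPLC-MS/MS. Mean ± SD.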

For data set [2] the following is noted: literature value; cited from earlier work.
[3] abbreviates: Sprague-Dawley, rat, plasma, po, 20 mg/kg.

In the case of `O=c1c2cc(O)c(O)cc2oc2cc(O)c([C@@H]3O[C@H](CO)[C@@H](O)[C@H](O)[C@H]3O)c(O)c12` [MA, Mangiferin], the “solubility of MA in water with MC-CDs” value in “Water solubility assay” (aqueous MC-CDs solution, MC-CDs concentration exceeding 100 μg/mL) is “increases significantly”. This compound also yielded a solubility in the data set “Water solubility assay” (water, thermodynamic from solid) of 0.115 mg/mL (≈ 273 µM). This compound showed a maximum concentration in data set [1] (MA, oral, preliminary rat pharmacokinetics) of 200 ng. Further, in data set [1] (setting [3]), the AUC(0-t) was 1.52 ± 2.64 ng·h/mL, the concentration peaked (Cmax) at 0.201 ± 0.0314 ng/mL, the Tmax was 4 ± 1.42 h and the half-life is 3.27 ± 2.18 h. The “Tmax after oral administration” value in data set [2] was “about 267.49 ± 108.29 min”.
